Results collected from several papers.
Protocols differ between the studies behind these lines.
CTSB: Cathepsin B (CTSB, Homo sapiens, UniProt P07858)
Genome polyprotein protease: Genome polyprotein, protease (ZIKV, UniProt A0A024B7W1)
CDK2 with cyclin E1: Cyclin-dependent kinase 2, with cyclin E1 (CDK2, Homo sapiens, UniProt P24941)

The IC50 of `CC(C)C[C@H]1C(=O)N2CCC[C@H]2[C@]2(O)O[C@](NC(=O)[C@@H]3C=C4c5cccc6[nH]c(Br)c(c56)C[C@H]4N(C)C3)(C(C)C)C(=O)N12` is reported as 0.152 µM (5-hydroxytryptamine receptor 7 (HTR7, Homo sapiens, UniProt P34969); ligand displacement; radioligand).
For `COCCn1c2nc(=O)n(-c3ccccc3)c(=O)c-2nc2ccccc21`, the IC50 was 6.8 µM (Genome polyprotein, methyltransferase (ZIKV, UniProt A0A024B7W1); enzyme activity; inhibitor; TR-FRET).
With `Cc1ccc(-c2ncn(-c3ccc(Nc4nccc(-c5cccc(N6CCOCC6)c5)n4)cc3)n2)cn1` the IC50 was 0.159 µM (Mitogen-activated protein kinase 10 (MAPK10, Homo sapiens, UniProt P53779); enzyme activity; inhibitor).
For `Nc1ncnc2c1ncn2[C@@H]1O[C@H](COP(=O)(O)OP(=O)(O)OP(=O)(O)O)[C@@H](O)[C@H]1O`, the IC50 was 0.2 µM (Heat shock cognate 71 kDa protein (HSPA8, Homo sapiens, UniProt P11142); ligand displacement; FP).
For `N=C1CCCN1Cc1[nH]c(=O)[nH]c(=O)c1Br`, the IC50 was 0.0027 µM (Thymidine phosphorylase (Homo sapiens, UniProt P19971); enzyme activity; inhibitor).
For `C[C@H](N)Cn1ncc2ccc3c(c21)CCCO3`, the IC50 was 100 µM (Alpha-1A adrenergic receptor (Adra1a, Rattus norvegicus, UniProt P43140); ligand displacement; radioligand).
For `CC1=NCCc2c1[nH]c1cc(O)ccc21`, the IC50 was 14 µM (Receptor-type tyrosine-protein phosphatase C (PTPRC, Homo sapiens, UniProt P08575); enzyme activity; inhibitor; fluorescence).
With `CC(C)C[C@H](NC(=O)[C@H]1O[C@@H]1C(=O)O)C(=O)NCCCCN=C(N)N` the IC50 was 0.004 µM (CTSB; enzyme activity; inhibitor).
`C[C@@H]1O[C@@H](OC[C@H]2O[C@@H](Oc3c(-c4ccc(O)c(O)c4)oc4cc(O)cc(O)c4c3=O)[C@H](O)[C@@H](O)[C@@H]2O)[C@H](O)[C@H](O)[C@H]1O` gave an IC50 of 104 µM (Genome polyprotein protease; enzyme activity; inhibitor; FRET; pH 7).
`COc1c(-c2ccc3c(c2)OCO3)oc2c(ccc3occc32)c1=O` has an IC50 of greater than 100 µM (CDK2 with cyclin E1; enzyme activity; inhibitor; ADP detection).
The IC50 of `CC(C)[C@H](NC(=O)[C@H](CCCNC(=N)N)NC(=O)N[C@@H](Cc1ccccc1)C(=O)O)C(=O)N[C@H](C=O)CCCNC(=N)N` is reported as 0.00822 µM (CTSB; enzyme activity; inhibitor; fluorescence; pH 5.5).
The IC50 of `COc1cc2oc(-c3ccc(O)c(O)c3)cc(=O)c2c(O)c1O` is reported as 5 µM (Genome polyprotein protease; enzyme activity; inhibitor; pH 8.5).
The IC50 of `O=c1c2ccccc2[nH]c(=S)n1-c1ccccc1` is reported as 76.7 µM (CTSB; enzyme activity; inhibitor).
The IC50 of `O=c1cc(-c2ccccc2)oc2c1ccc1occc12` is reported as 7.9 µM (CDK2 with cyclin E1; enzyme activity; inhibitor; ADP detection).
`COc1ncccc1NS(=O)(=O)c1ccc(S(=O)(=O)F)c2c1CCNC2` has an IC50 of greater than 100 µM (RALB (Homo sapiens, UniProt P11234, Y82F); cell-free assay; inhibitor; fluorescence).
